{
  "source": "paper PMC11066147",
  "about": "(Heliyon, 2024)",
  "key": {"[1]": {"test_system": "clients from E. coli ΔdnaK52 cells", "assay": "co-affinity assay coupled to LC-MS, clients from E. coli ΔdnaK52", "format": "binding"}, "[2]": {"test_system": "clients from E. coli JM109 cells", "assay": "co-affinity assay coupled to LC-MS, clients from E. coli JM109", "format": "binding", "in_short": "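Pull-down bait was His-tagged Hsp70 (wild type or linker-swap variant), immobilised on cobalt resin in TBS (10 mM Tris-HCl pH 7.5, 50 mM NaCl, 10 mM imidazole) for 4 h at 4 °C, then washed 5×. E. coli JM109 lysate (prey) was added overnight at 4 °C, followed by 5 washes. Elution used 290 mM imidazole. Eluates were run on silver-stained SDS-PAGE; unique bands were excised and identified by LC-MS.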"}, "DnaK": {"target": "DnaK (Escherichia coli, UniProt P0A6Y8)", "sequence (P0A6Y8 whole entry)": "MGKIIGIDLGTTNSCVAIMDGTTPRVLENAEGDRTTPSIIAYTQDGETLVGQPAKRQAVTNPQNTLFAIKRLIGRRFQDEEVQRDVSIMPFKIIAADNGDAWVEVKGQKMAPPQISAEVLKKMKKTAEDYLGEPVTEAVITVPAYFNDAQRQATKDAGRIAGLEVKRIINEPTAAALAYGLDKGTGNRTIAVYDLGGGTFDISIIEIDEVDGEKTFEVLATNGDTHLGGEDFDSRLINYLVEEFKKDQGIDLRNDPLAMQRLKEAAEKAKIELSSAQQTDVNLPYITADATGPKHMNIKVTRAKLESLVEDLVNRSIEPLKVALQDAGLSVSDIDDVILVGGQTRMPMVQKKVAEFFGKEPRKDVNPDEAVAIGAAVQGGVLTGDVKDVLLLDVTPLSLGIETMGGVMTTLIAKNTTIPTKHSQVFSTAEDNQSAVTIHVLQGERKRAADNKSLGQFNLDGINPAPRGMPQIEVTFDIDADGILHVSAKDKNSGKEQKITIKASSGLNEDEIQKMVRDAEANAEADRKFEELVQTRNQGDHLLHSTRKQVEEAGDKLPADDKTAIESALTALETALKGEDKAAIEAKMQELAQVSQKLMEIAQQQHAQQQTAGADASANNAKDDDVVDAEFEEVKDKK", "settings": "SPR; presence of ATP"}, "proteins": {"test_system": "proteins", "settings": "ref [33]; cited from earlier work"}, "PfHsp70-z": {"target": "T1, PfHsp70-z (Plasmodium falciparum, UniProt Q8IC01)", "T1 sequence (Q8IC01 1-873)": "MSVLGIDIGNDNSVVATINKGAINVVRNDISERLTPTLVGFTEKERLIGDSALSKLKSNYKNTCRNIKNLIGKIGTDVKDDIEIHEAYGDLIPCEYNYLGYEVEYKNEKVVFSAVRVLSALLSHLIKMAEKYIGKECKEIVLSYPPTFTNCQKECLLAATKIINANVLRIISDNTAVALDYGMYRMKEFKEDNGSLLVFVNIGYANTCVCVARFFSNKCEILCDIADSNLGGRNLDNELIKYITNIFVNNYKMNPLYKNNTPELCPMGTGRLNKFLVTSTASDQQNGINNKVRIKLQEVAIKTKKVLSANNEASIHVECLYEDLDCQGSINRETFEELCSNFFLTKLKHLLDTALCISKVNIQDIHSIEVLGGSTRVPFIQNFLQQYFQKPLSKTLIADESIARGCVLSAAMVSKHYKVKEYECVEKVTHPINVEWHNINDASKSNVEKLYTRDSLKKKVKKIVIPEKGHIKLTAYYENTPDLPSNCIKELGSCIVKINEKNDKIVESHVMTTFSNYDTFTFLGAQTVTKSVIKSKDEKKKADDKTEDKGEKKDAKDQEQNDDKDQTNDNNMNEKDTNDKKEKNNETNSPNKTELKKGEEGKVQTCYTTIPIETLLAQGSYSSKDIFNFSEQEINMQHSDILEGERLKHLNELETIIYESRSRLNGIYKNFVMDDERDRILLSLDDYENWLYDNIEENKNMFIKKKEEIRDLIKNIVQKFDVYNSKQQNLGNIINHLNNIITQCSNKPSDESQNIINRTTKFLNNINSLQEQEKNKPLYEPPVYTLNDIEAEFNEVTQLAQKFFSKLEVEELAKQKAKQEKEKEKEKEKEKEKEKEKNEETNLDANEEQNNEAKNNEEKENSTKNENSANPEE", "settings": "previous study, ref [10], cited from earlier work"}, "PfHsp70-1 [3]": {"target": "T2, PfHsp70-1 (Plasmodium falciparum, UniProt Q8IB24)", "T2 sequence (Q8IB24 1-677)": "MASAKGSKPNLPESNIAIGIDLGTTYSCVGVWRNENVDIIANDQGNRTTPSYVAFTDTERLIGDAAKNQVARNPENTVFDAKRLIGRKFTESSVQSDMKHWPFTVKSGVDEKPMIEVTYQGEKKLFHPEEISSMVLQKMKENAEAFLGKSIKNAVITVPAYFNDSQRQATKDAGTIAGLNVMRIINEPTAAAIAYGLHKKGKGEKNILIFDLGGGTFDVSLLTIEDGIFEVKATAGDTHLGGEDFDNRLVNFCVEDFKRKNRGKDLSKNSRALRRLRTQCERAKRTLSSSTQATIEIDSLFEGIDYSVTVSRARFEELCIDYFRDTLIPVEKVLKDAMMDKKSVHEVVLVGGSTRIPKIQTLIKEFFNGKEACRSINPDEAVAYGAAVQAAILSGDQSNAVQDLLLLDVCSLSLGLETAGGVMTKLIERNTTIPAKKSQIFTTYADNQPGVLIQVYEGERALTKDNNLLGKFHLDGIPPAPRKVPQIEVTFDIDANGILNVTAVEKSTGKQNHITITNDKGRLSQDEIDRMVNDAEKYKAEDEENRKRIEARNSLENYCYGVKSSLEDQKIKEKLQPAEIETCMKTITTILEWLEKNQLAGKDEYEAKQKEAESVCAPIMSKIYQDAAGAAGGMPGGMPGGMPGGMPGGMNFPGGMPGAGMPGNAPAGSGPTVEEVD", "settings": "previous study, ref [10], cited from earlier work"}, "PfHsp70-1 [4]": {"target": "T2, PfHsp70-1", "assay": "SPR self-association, immobilised ligand PfHsp70-1", "format": "binding"}},
  "note": "“Also recorded” adds a separate entry of the source.",
  "data": [
    {"substance": "DnaK: E. coli Hsp70, recombinant", "values": [
      {"measurement": "association with CH60/GroEL", "setting": "[1]", "result": "associated with DnaK within the E. coli ΔdnaK52 cell background"},
      {"measurement": "number of clients bound", "setting": "[1]", "result": 110, "unit": "clients"},
      {"measurement": "size of another prominent client cluster", "setting": "[1]", "result": "above 100 kDa"},
      {"measurement": "association with CH60/GroEL", "setting": "[2]", "result": "not with DnaK"},
      {"measurement": "pI of a further group of clients", "setting": "[2]", "result": "around 9.5"},
      {"measurement": "pI of majority of clients", "setting": "[2]", "result": "5.5–6.0"},
      {"measurement": "pI of some unique clients", "setting": "[2]", "result": "above 10"},
      {"measurement": "size of most clients", "setting": "[2]", "result": "around 50 kDa"},
      {"measurement": "number of unique clients", "setting": "[2]; unique relative to the other chaperone", "result": 41, "unit": "clients"},
      {"measurement": "effect of ATP on self-association", "setting": "DnaK", "result": "promoted by ATP"},
      {"measurement": "number of aggregation-prone (unstable) clients", "setting": "proteins", "result": "~180", "unit": "proteins"}
    ]},
    {"substance": "GFRLLLMYRF", "values": [
      {"measurement": "effect of nucleotide on peptide binding", "setting": "PfHsp70-z", "result": "nucleotide independent"},
      {"measurement": "effect of nucleotide on peptide affinity", "setting": "PfHsp70-1 [3]", "result": "regulated by ADP/ATP"}
    ]},
    {"substance": "GFRNNNMYRF", "values": [
      {"measurement": "effect of nucleotide on peptide binding", "setting": "PfHsp70-z", "result": "nucleotide independent"},
      {"measurement": "peptide preference", "setting": "PfHsp70-z; vs GFRLLLMYRF", "result": "preferentially bind to the Asp-enriched peptide"},
      {"measurement": "effect of nucleotide on peptide affinity", "setting": "PfHsp70-1 [3]", "result": "regulated by ADP/ATP"},
      {"measurement": "peptide preference", "setting": "PfHsp70-1 [3]; vs GFRLLLMYRF", "result": "preferentially bind to the Asp-enriched peptide"}
    ]},
    {"substance": "PfHsp70-1: canonical cytosolic Hsp70 chaperone of Plasmodium falciparum, recombinant", "values": [
      {"measurement": "self-association without nucleotide vs ADP", "setting": "PfHsp70-1 [4]", "result": "comparable affinity in the absence of nucleotide and in the presence of ADP"},
      {"measurement": "effect of ATP on self-association", "setting": "PfHsp70-1 [4]; ATP vs apo- or ADP-states", "result": "tenfold increase; also recorded: promoted by ATP"}
    ]}
  ]
}
